The source made the active and inactive calls. The calls are words filed in the database; no cut-off is given here.
Columns and labels:
[1] = Antitumor activity against human U87MG cells xenografted in mouse assessed as tumor volume at 0.5 mg/kg, ip administered as q3w/14 days regime relative to control; format: functional, U-87MG ATCC
Summary of the method: (§1)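 Mice bearing U87MG xenografts randomised at about 130 mm3 tumour volume (n = 12 control, n = 6 per treatment); dosing i.p. three times a week to end of study (q3w/14). Read-out is relative tumour volume (RTV), with T/C (%) versus untreated control; significance by Student's t-test.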

Mus musculus [2] = test: Toxicity in mouse xenografted with human U87MG cells assessed as overt signs of symptoms at 2 mg/kg, ip administered as q3w/14 days regime; format: organism-based, U-87MG ATCC; settings: in vivo, 336 h
Mus musculus [3] = test: Toxicity in mouse xenografted with human U87MG cells assessed as death at 2 mg/kg, ip administered as q3w/14 days regime; format: organism-based, U-87MG ATCC; settings: in vivo, 336 h
[4] = target: T1, DNA topoisomerase 1 (Homo sapiens) (UniProt P11387); test: Inhibition of topoisomerase 1 (unknown origin) assessed as reduction in enzyme-mediated relaxation of supercoiled pBR322 DNA at 100 uM after 30 mins by agarose gel electrophoresis
T1 sequence (whole entry): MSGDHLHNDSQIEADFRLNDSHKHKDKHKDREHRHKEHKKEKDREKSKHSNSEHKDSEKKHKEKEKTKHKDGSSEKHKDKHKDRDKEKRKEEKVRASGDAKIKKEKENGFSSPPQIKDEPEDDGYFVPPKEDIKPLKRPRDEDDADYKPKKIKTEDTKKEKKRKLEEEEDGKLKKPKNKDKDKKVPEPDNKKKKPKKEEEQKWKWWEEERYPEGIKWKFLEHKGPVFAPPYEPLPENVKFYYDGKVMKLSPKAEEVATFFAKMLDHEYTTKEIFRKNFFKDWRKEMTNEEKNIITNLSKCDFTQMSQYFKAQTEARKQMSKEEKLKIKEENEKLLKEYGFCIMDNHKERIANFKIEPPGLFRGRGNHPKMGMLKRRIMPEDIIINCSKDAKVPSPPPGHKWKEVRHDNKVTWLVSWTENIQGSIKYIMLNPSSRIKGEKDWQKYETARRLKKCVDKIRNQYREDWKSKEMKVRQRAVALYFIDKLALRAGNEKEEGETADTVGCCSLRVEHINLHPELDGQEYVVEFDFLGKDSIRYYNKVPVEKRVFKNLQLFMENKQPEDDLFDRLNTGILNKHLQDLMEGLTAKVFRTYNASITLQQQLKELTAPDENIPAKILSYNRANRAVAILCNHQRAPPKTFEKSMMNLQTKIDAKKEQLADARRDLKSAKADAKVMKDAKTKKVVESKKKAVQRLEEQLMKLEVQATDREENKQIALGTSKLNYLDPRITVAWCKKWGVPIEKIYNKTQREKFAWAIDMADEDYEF

[5] = Antitumor activity against human U87MG cells xenografted in mouse assessed as tumor volume at 2 mg/kg, ip administered as q3w/14 days regime relative to control; format: functional, U-87MG ATCC; summary of the method: as §1
Mus musculus [6] = test: Toxicity in mouse xenografted with human U87MG cells assessed as death at 0.5 mg/kg, ip administered as q3w/14 days regime; format: organism-based, U-87MG ATCC; settings: in vivo, 336 h
MCF7 [7] = test: Retention time in human MCF7 cells at 10^-5 M by HPLC analysis; format: ADME, cell-based; settings: mcf7, 10 µM
Summary of the method: (§2)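 MCF-7 cells exposed to 10^-5 M prodrug for 2 days; culture medium collected, centrifuged to remove cells, diluted to fixed volume and analysed by HPLC. Prodrug and SN-38 identified by retention time; relative amounts taken from chromatographic peak areas.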

MCF7 [8] = test: Drug level in human MCF7 cells at 10^-5 M after 2 days by HPLC analysis; format: ADME, cell-based; settings: mcf7, 48 h, 10 µM; summary of the method: as §2
[9] = Cytotoxicity against human HCT15 cells assessed as growth inhibition after 72 hrs by SRB assay; format: functional, cell-based; settings: HCT-15, 72 h
Summary of the method: (§3)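 Cells from ATCC, 6,000–10,000 per well, treated in triplicate with graded concentrations for 72 h at 37 °C. Growth inhibition read by sulforhodamine B staining; IC50 taken from dose–response curves.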

Mus musculus [10] = test: Toxicity in mouse xenografted with human U87MG cells assessed as change in body weight at 2 mg/kg, ip administered as q3w/14 days regime (reference value: 23.12%); format: organism-based, U-87MG ATCC; settings: in vivo, 336 h
MCF7 [11] = test: Cytotoxicity against human MCF7 cells assessed as growth inhibition after 72 hrs by SRB assay; format: functional, cell-based; settings: MCF7, 72 h; summary of the method: as §3
MDA-MB-231 = test: Cytotoxicity against human MDA-MB-231 cells assessed as growth inhibition after 72 hrs by SRB assay; format: functional, cell-based; settings: MDA-MB-231, 72 h; summary of the method: as §3
Mus musculus [12] = test: Toxicity in mouse xenografted with human U87MG cells assessed as change in body weight at 0.5 mg/kg, ip administered as q3w/14 days regime (reference value: 23.12%); format: organism-based, U-87MG ATCC; settings: in vivo, 336 h
U-251 = test: Cytotoxicity against human U251 cells assessed as growth inhibition after 72 hrs by SRB assay; format: functional, cell-based; settings: U-251, 72 h; summary of the method: as §3
Mus musculus [13] = test: Toxicity in mouse xenografted with human U87MG cells assessed as anaphylactic reaction at 2 mg/kg, ip administered as q3w/14 days regime; format: organism-based, U-87MG ATCC; settings: in vivo, 336 h
[14] = Prodrug activation in pH 7.4 phosphate buffer assessed as H2O2-mediated SN38 release incubated for 8 hrs by HPLC analysis; settings: pH 7.4, 8 h
Summary of the method: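 Prodrug (1 mM) in phosphate buffer pH 7.4 with H2O2 at 0.5–10 mM final, 37 °C for 8 h. Quenched with equal volume of 50 mM sodium thiosulfate; SN-38 release quantified by HPLC.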

[15] = Cytotoxicity against human U87MG cells assessed as growth inhibition after 72 hrs by SRB assay; format: functional, cell-based, U-87MG ATCC; settings: U-87 MG; summary of the method: as §3
HT-29 = test: Cytotoxicity against human HT-29 cells assessed as growth inhibition after 72 hrs by SRB assay; format: functional, cell-based; settings: HT-29, 72 h; summary of the method: as §3
Mus musculus [16] = test: Toxicity in mouse xenografted with human U87MG cells assessed as change in body weight at 15 mg/kg, ip administered as q3w/14 days regime (reference value: 23.12%); format: organism-based, U-87MG ATCC; settings: in vivo, 336 h
Mus musculus [17] = test: Toxicity in mouse xenografted with human U87MG cells assessed as death at 15 mg/kg, ip administered as q3w/14 days regime; format: organism-based, U-87MG ATCC; settings: in vivo, 336 h
[18] = Antitumor activity against human U87MG cells xenografted in mouse assessed as tumor volume at 15 mg/kg, ip administered as q3w/14 days regime relative to control; format: functional, U-87MG ATCC; summary of the method: as §1

SMILES | Retention_time (MCF7 [7]) | IC50 [9] | IC50 (MCF7 [11]) | IC50 (MDA-MB-231) | IC50 (U-251) | IC50 [15] | IC50 (HT-29) | also measured
CCc1c2c(nc3ccc(B(O)O)cc13)-c1cc3c(c(=O)n1C2)COC(=O)[C@]3(O)CC | 12.87 min | 18 nM | 628 nM | 4280 nM | 36 nM | 47 nM | 47 nM | T/C [1]: 105.99%; Activity (Mus musculus [2]): Non-toxic; Activity (Mus musculus [3]): Non-toxic; inhibition [4]: Active; T/C [5]: 28.1%; Activity (Mus musculus [6]): Non-toxic; Drug uptake (MCF7 [8]): 59%; Activity (Mus musculus [10]): 2.11%; Activity (Mus musculus [12]): 12.69%; Activity (Mus musculus [13]): Non-toxic; Drug metabolism [14]: Dose-dependent effect
CCc1c2c(nc3ccc(B4OC(C)(C)C(C)(C)O4)cc13)-c1cc3c(c(=O)n1C2)COC(=O)[C@]3(O)CC | – | – | – | – | – | – | – | Activity (Mus musculus [16]): 15.88%; Activity (Mus musculus [17]): Non-toxic; T/C [18]: 8.39%
CCc1c2c(nc3ccc(O)cc13)-c1cc3c(c(=O)n1C2)COC(=O)[C@]3(O)CC [7-ETHYL-10-HYDROXYCAMPTOTHECIN] | 8.85 min | 8 nM | 515 nM | 1970 nM | 21 nM | 30 nM | 54 nM | –

Reference: ChEMBL document CHEMBL3792343, “10-Boronic acid substituted camptothecin as prodrug of SN-38” (Eur J Med Chem, 2016)
